Among the data in ChEMBL document CHEMBL1124929, “Indolo[2,1-a]isoquinolines. Syntheses, steroid hormone receptor binding affinities, and cytostatic activity” (1990) are T/C values, retold here.

The T/C is the result in the treated group divided by that in the control group, in per cent.

The experiment relates to MCF7. Description: Effect on hormone-dependent MCF-7 human breast cancer cell proliferation at 1x10E-6M. It counts as functional. A digest of the protocol:
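Cells were plated at about 2 × 10⁴ per well in six-well dishes. MCF-7 cells were grown in modified improved MEM with 5% NCS, switched to charcoal-treated NCS two weeks before the test, and exposed for 5 days with a re-dose on day 4. MDA-MB 231 cells were grown in McCoy 5a with 10% NCS and exposed for 2 days. Compounds were given 1 day after plating in 0.1% DMSO, with DMSO-matched controls. Read-out was cell number as % T/C, mean of three experiments with six dishes.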

Take `CCC1Cc2cc(OC(C)=O)ccc2-c2cc3cc(OC(C)=O)ccc3n21` (stereo unspecified): the T/C came out at 45%.
